From publication PMC3531959 (ChemMedChem, 2012)
“Also recorded” adds a separate entry of the source.

Molecular target: Bos taurus Arp2/3 complex (Bos taurus, UniProt A7MB62+P61157)
Test: Pyrene actin polymerization assay
Assay type: biochemical
Details: for increase in IC50 relative to 1 / inhibition of Arp2/3 complex (in words): actin polymerization assay; for increase in IC50 relative to 1: compared to 1
Method in brief: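 Bovine Arp2/3 complex from calf thymus, activated by human N-WASp-VCA (residues 428-505, E. coli-expressed). Rabbit muscle actin, 30% pyrene-labelled at […], Mg/EGTA-exchanged. Polymerization started by adding Arp2/3 and VCA; final buffer 10 mM imidazole pH 7.0, 50 mM KCl, 1 mM EGTA, 1 mM MgCl2, 1 mM DTT. Read at ex 365/em 407 nm every 10 s for 45 min. Inhibitor tested up to 200 μM. IC50 from a fit of maximal rate (nM actin s⁻¹) versus concentration.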

Row | SMILES | IC50 | increase in IC50 relative to 1 | IC50 relative to 2 (higher IC50 than 2) | inhibition of Arp2/3 complex (in words)
1 | COc1ccc(C(=O)NCCc2c(C)[nH]c3ccccc23)c(F)c1 [Compound 4, 2-fluoro-4-methoxy-N-(2-(2-methyl-1H-indol-3-yl)ethyl)benzamide] | 19 ± 6 µM | nearly double | fivefold | –
2 | Cc1[nH]c2ccccc2c1CCNC(=O)c1ccccc1Cl [Compound 10, 2-chloro-N-(2-(2-methyl-1H-indol-3-yl)ethyl)benzamide] | – | – | – | greatly reduced or no inhibition; also recorded: completely abolishes inhibition
3 | Cc1[nH]c2ccccc2c1CCNC(=O)c1ccc(O)cc1F [Compound 2, 2-fluoro-4-hydroxy-N-(2-(2-methyl-1H-indol-3-yl)ethyl)benzamide] | 4 ± 1 µM | – | – | –
4 | Cc1[nH]c2ccc(Cl)cc2c1CCNC(=O)c1ccccc1F [Compound 3, N-(2-(5-chloro-2-methyl-1H-indol-3-yl)ethyl)-2-fluorobenzamide] | 18 ± 5 µM | nearly double; also recorded: only slightly | – | –

Second part, the molecule after the results:

Row | IC50 | increase in IC50 relative to 1 | IC50 relative to 2 (higher IC50 than 2) | inhibition of Arp2/3 complex (in words) | SMILES
5 | – | – | – | greatly reduced or no inhibition | Cc1[nH]c2ccccc2c1CCNC(=O)c1cccc(Cl)c1 [Compound 11, 3-chloro-N-(2-(2-methyl-1H-indol-3-yl)ethyl)benzamide]
6 | 181 ± 85 µM | 15-20 fold | – | greatly reduced or no inhibition | Cc1[nH]c2ccccc2c1CCNC(=O)c1ccc(Cl)cc1 [Compound 7, 4-chloro-N-(2-(2-methyl-1H-indol-3-yl)ethyl)benzamide]
7 | 238 ± 91 µM | 15-20 fold | – | – | Cc1[nH]c2ccccc2c1CCNC(=O)c1cccc(Cl)c1F [Compound 8, 3-chloro-2-fluoro-N-(2-(2-methyl-1H-indol-3-yl)ethyl)benzamide]
8 | 32 ± 18 µM | approximately 3 fold | – | – | Cc1[nH]c2ccccc2c1CCNC(=O)c1ccc(Cl)cc1F [Compound 6, 4-chloro-2-fluoro-N-(2-(2-methyl-1H-indol-3-yl)ethyl)benzamide]
